Source: ChEMBL document CHEMBL5661984, “Allosteric ligands for the pharmacologically dark receptors GPR68 and GPR65” (Nature, 2015)
Calls of active or inactive are those of the source.

Experiments:
[1] = Positive allosteric modulator activity at GPR68 R189M mutant transfected in human HEK293T cells assessed as proton-mediated calcium release at 10 uM incubated for 10 mins by Fluo-4 Direct calcium dye based FLIPR assay (reference value: 1.43 +/- 0.01 %); settings: HEK-293T, condition central nervous system disease
[2] = Positive allosteric modulator activity at GPR68 R189M mutant expressed in human HEK293T cells assessed as cAMP production in presence of H+ proton by Split-luciferase based luminescence counter analysis (reference value: 3.7 %); settings: HEK-293T, condition central nervous system disease
In short: (§1)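 Proton concentration-response of GPR68 (wild type or E160A/K/Q, R189L/M, H269F mutants) in transiently transfected HEK293-T cells. Read-out: GloSensor cAMP, with luciferin loading 90 min at 37°C at pH 8.4. Run with and without increasing modulator concentrations; 20 min at room temperature before luminescence. Proton KA fixed to the proton EC50 without modulator. KB, τA, α, β fitted globally with an operational allosteric model. n=4.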

[3] = Toxicity in C57BL/6 mouse assessed as cued memory retrieval by Morris water maze test; settings: in vivo
[4] = Positive allosteric modulator activity at GPR68 E160K mutant expressed in human HEK293T cells assessed as cAMP production in presence of H+ proton by Split-luciferase based luminescence counter analysis (reference value: 6.70+/-0.08); type: cell-based; settings: HEK-293T; in short: as §1
[5] = target: T1, G-protein coupled receptor 68 (Homo sapiens, UniProt Q15743); assay: Positive allosteric modulator activity at GPR68 expressed in human HEK293T cells assessed as proton-mediated phosphatidylinositol hydrolysis on pH 8.4 at 10 uM incubated for 20 mins by TriLuxMicroBeta counter analysis; type: functional, cell-based; settings: filed as positive allosteric modulator
In short: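 GPR68-transfected HEK293-T cells labeled overnight with 3H-inositol (1 μCi/well) in inositol-free DMEM with 5% dialyzed FBS. Treated for 20 min at pH 8.4 in HBSS with 10 mM HEPES, 10 mM MES and 20 mM LiCl, compound at 10 μM. Extracted with 50 mM ice-cold formic acid, 30 min at 4°C. Captured on YSi beads and counted (cpm/well). n=3. 4-parameter logistic fit.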

[6] = target: 5-hydroxytryptamine receptor 2B (Homo sapiens, UniProt P41595); assay: Antagonist activity against 5-HT2B […] receptor (unknown origin) transfected in human HEK293T cells assessed as inhibition constant incubated for 15 mins by luminescence counter analysis; type: functional, cell-based
[7] = target: T1, G-protein coupled receptor 68; assay: Positive allosteric modulator activity at HA-tagged GPR68 expressed in human HEK293T cells assessed as activation of p42/p44 MAP kinase at pH 7.4 by immunoblotting analysis; type: cell-based; settings: filed as positive allosteric modulator
In short: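 HEK293 cells stably expressing N-terminal HA-tagged human GPR68 (vector-only line as control), selected with 250 μg/ml G418. Confluent cells were switched to Hams-F12 at pH 8.0 or 7.4 for 1 h, then given vehicle or 50 μM compound for 10 min. Lysate immunoblots were probed for HA, total VASP, p-p42/p44 and β-actin, read with infrared-fluorophore secondaries.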

[8] = target: C-X-C chemokine receptor type 4 (Homo sapiens) (UniProt P61073); assay: Agonist activity against CXCR4 receptor (unknown origin) transfected in human HEK293T cells at 10 uM incubated for 15 mins in presence of CXCL12 by luminescence counter analysis; type: functional, cell-based
In short: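 HEK293-T cells transiently transfected with CXCR4 and the GloSensor cAMP reporter, plated in DMEM with 1% dialyzed FBS. Test compound at 10 μM in 20 mM HEPES/HBSS, pH 7.4, 15 min at room temperature. Agonist mode: luciferin (4 mM final) plus 200 nM isoproterenol added, 20 min. Antagonist mode: compound 10 min, then reference agonist at EC80 for 10 min, then luciferin/isoproterenol. Luminescence read. CXCL12 (1 or 3 μM) is the agonist control and AMD3100 (10 μM) the antagonist control. n=2.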

[9] = Toxicity in C57BL/6 mouse assessed as decreased contextual memory retrieval; settings: in vivo
In short: (§2)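 Fear conditioning in wild-type and GPR68 KO C57BL/6J congenic mice. Training was 8 min: 3 pairings of a 30-s, 90 dB, 5 kHz tone with a 2-s, 0.6 mA foot shock. Context freezing scored at 24 h over 5 min; cue test at 48 h over 6 min. Freezing defined as no movement for 0.5 s. Compound 10 mg/kg in 10% Tween 80 or saline, 30 min before training. n=6–8 per group. Two-way ANOVA with Bonferroni post-hoc test.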

[10] = Binding affinity to GPR68 H269F mutant expressed in human HEK293T cells assessed as cAMP production in presence of H+ proton by Split-luciferase based luminescence counter analysis; settings: condition central nervous system disease; in short: as §1
[11] = Binding affinity to GPR68 E160A mutant expressed in human HEK293T cells assessed as cAMP production in presence of H+ proton by Split-luciferase based luminescence counter analysis; settings: condition central nervous system disease; in short: as §1
[12] = Positive allosteric modulator activity at GPR68 E160K mutant expressed in human HEK293T cells assessed as cAMP production in presence of H+ proton by Split-luciferase based luminescence counter analysis (reference value: 24.6+/-2.7 %); settings: HEK-293T, condition central nervous system disease; in short: as §1
Mus musculus [13] = species on record: Mus musculus; assay: […] activity against GPR68 knockout C57BL/6 mouse assessed as contextual memory retrieval; type: functional, organism-based; in short: as §2
[14] = Binding affinity to GPR68 E160K mutant expressed in human HEK293T cells assessed as cAMP production in presence of H+ proton by Split-luciferase based luminescence counter analysis; settings: condition central nervous system disease; in short: as §1
Mus musculus [15] = species on record: Mus musculus; assay: Antipsychotic activity against GPR68 knockout C57BL/6 mouse assessed as cued memory retrieval by Morris water maze test; type: functional, organism-based
[16] = Positive allosteric modulator activity at GPR68 R189M mutant transfected in human HEK293T cells assessed as proton-mediated calcium release at 10 uM incubated for 10 mins by Fluo-4 Direct calcium dye based FLIPR assay (reference value: 6.77 +/- 0.01); type: cell-based; settings: HEK-293T
[17] = Positive allosteric modulator activity at GPR68 R189L mutant transfected in human HEK293T cells assessed as proton-mediated calcium release at 10 uM incubated for 10 mins by Fluo-4 Direct calcium dye based FLIPR assay (reference value: 6.85 +/- 0.02); type: cell-based; settings: HEK-293T
[18] = Binding affinity to GPR68 E160Q mutant expressed in human HEK293T cells assessed as cAMP production in presence of H+ proton by Split-luciferase based luminescence counter analysis; settings: condition central nervous system disease; in short: as §1
[19] = Positive allosteric modulator activity at GPR68 E160K mutant transfected in human HEK293T cells assessed as proton-mediated calcium release at 10 uM incubated for 10 mins by Fluo-4 Direct calcium dye based FLIPR assay (reference value: 1.38 +/- 0.01 %); settings: HEK-293T, condition central nervous system disease
[20] = Positive allosteric modulator activity at GPR68 H269F mutant transfected in human HEK293T cells assessed as proton-mediated calcium release at 10 uM incubated for 10 mins by Fluo-4 Direct calcium dye based FLIPR assay (reference value: 6.44 +/- 0.02); type: cell-based; settings: HEK-293T

T1 sequence (Q15743 whole entry): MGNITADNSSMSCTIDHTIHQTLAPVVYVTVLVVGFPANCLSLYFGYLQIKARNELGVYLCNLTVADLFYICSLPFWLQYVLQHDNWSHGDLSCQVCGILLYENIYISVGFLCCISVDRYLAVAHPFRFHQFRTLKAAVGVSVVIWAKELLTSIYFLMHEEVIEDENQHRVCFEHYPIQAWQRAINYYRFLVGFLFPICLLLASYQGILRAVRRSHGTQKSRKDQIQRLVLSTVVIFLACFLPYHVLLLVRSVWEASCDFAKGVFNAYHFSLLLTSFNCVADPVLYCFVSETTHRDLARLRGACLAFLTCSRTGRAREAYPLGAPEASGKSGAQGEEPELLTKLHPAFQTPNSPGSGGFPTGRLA
5-hydroxytryptamine receptor 2B, sequence (P41595 whole entry): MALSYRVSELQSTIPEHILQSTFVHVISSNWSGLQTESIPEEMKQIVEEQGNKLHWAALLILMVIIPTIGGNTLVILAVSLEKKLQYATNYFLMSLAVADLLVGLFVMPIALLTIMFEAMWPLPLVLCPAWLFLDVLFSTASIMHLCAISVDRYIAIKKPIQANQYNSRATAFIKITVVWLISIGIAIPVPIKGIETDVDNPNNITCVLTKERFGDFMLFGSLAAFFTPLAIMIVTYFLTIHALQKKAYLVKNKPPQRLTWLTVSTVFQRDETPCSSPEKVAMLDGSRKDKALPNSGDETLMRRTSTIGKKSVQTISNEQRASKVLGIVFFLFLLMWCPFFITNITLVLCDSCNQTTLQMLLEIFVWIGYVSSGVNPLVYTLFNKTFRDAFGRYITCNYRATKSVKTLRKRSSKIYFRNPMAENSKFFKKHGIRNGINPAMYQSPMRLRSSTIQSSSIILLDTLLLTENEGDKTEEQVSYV
C-X-C chemokine receptor type 4 (Homo sapiens), sequence (P61073 whole entry): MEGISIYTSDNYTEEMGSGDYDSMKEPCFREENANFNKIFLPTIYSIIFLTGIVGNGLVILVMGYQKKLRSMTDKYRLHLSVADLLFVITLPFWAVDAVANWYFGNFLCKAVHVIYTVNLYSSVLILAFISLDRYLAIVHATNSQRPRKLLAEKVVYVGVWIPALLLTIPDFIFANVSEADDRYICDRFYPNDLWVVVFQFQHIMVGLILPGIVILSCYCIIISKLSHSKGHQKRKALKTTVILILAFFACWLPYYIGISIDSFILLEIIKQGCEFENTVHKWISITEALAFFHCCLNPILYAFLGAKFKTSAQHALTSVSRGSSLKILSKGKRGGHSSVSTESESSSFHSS

Activity [5]: Active | Ki [6]: 736 nM | Activity [7]: Active | Activity [8]: inactive | EC50 [16]: 155 nM | EC50 [17]: 87.1 nM | EC50 [20]: 145 nM
Compound: Nc1nc(NCc2ccccc2)nc(-c2ccccc2CO)n1 [Ogerin]
Emax at 10 µM [1]: 1.36% | Emax [2]: 10% | Activity [3]: Non-Toxic | EC50 [4]: 77.6 nM | Activity [9]: Toxic | pKb [10]: 4.33 | pKb [11]: 4.67 | Emax [12]: 42.6% | Activity (Mus musculus [13]): inactive | pKb [14]: 4.98 | Activity (Mus musculus [15]): inactive | pKb [18]: 4.9 | Emax at 10 µM [19]: 1.12%
